For 7 compounds, Activity, zone of inhibition and IC50 results are on record in ChEMBL document CHEMBL1142105, “Bioactive metabolites from the Caribbean sponge Aka coralliphagum” (J Nat Prod, 2007).

In brackets after ≈: the same amount, converted by molar mass. Some results are limits rather than exact numbers.

Series [1] is described as follows: DPPH radical scavenging activity at 200 umol/L relative to control. In kind it is functional. The gist of the method: (§1)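 Samples in EtOH (1000 µL at 200 or 40 µM) were mixed with 250 µL of 1 mM DPPH stock and 750 µL EtOH, then held at RT in the dark for 30 min. Absorbance was read at 517 nm. Scavenging % = 100 − (A sample × 100/A control).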
Series [2] in a line: DPPH radical scavenging activity at 40 umol/L relative to control. In kind it is functional. The gist of the method:
as §1
(The DPPH test is a chemical assay of radical scavenging.)

The subject of series [3] is Escherichia coli. Kind of series: Antimicrobial activity against Escherichia coli tolC at 20 ug by agar diffusion test. It is filed as functional. The following applies: read-out: IZ. A digest of the protocol:
(§2)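 Agar diffusion on 6 mm paper disks loaded with 20 µL of a 1 mg/mL methanol solution (20 µg). Bacteria from the HZI collection were grown on standard media and seeded into agar medium at a final OD of 0.01. Plates were incubated at 30 °C, and inhibition zone diameter (mm) was read after 1 and 2 days.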
On the technique in general: Agar diffusion results depend on both activity and mobility in agar.

Series [4] deals with Wickerhamomyces anomalus. Put plainly: Antimicrobial activity against Hansenula anomala at 20 ug by agar diffusion test. In kind it is functional. The settings on record: read-out: IZ. The gist of the method:
(§3)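 Yeasts from the HZI collection were seeded into agar medium at a final OD of 0.1. Paper disks (6 mm) carried 20 µg of compound, applied as 20 µL of 1 mg/mL in MeOH. Plates were kept at 30 °C, and inhibition zone diameters (mm) were measured at days 1 and 2.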

Series [5] has as its system Saccharomyces cerevisiae. Kind of series: Antimicrobial activity against Saccharomyces cerevisiae at 20 ug by agar diffusion test. The settings on record: read-out: IZ. It is filed as functional. The gist of the method:
as §3

Series [6] concerns L929. Put plainly: Cytotoxicity against mouse L929 cells by MTT assay. It is filed as cell-based. A digest of the protocol: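 L929 mouse fibroblasts (DSMZ) were grown in high-glucose DME with 10% fetal calf serum at 37 °C and 10% CO2. Cell suspension (120 µL at 50 000/mL) was added to 60 µL of serial compound dilutions in microtiter plates. Growth was determined by MTT after 5 days, with concentrations expressed in µg/mL.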

The test system of series [7] is Pseudomonas aeruginosa. Kind of series: Antimicrobial activity against Pseudomonas aeruginosa at 20 ug by agar diffusion test. In kind it is functional. The settings on record: read-out: IZ. A digest of the protocol:
as §2

Series [8] deals with Staphylococcus aureus. Put plainly: Antimicrobial activity against Staphylococcus aureus at 20 ug by agar diffusion test. It is filed as functional. The settings on record: read-out: IZ. The gist of the method:
as §2

In series [9] the test system is Globisporangium debaryanum. Kind of series: Antimicrobial activity against Pythium debaryanum at 20 ug by agar diffusion test. The following applies: read-out: IZ. It is filed as functional. The gist of the method: (§4)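 Fungal spores were rinsed from well-grown Petri dishes with 10 mL sterile water, and 1 mL of the suspension was mixed into 100 mL molten agar. Disks (6 mm) with 20 µg compound (20 µL, 1 mg/mL in methanol) were placed on the agar. Plates were incubated at 30 °C, and zone diameter (mm) was scored after 1 and 2 days.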

Series [10] concerns Botrytis cinerea. Kind of series: Antimicrobial activity against Botrytis cinerea at 20 ug by agar diffusion test. In kind it is functional. The settings on record: read-out: IZ. The gist of the method:
as §4

The test system of series [11] is Micrococcus luteus. Kind of series: Antimicrobial activity against Micrococcus luteus at 20 ug by agar diffusion test. The settings on record: read-out: IZ. In kind it is functional. The gist of the method:
as §2

For series [12], the system named is Candida albicans. Put plainly: Antimicrobial activity against Candida albicans at 20 ug by agar diffusion test. It is filed as functional. The settings on record: read-out: IZ. The gist of the method: as §3
Series [13] has as its system Aspergillus fumigatus. Kind of series: Antimicrobial activity against Aspergillus fumigatus at 20 ug by agar diffusion test. It is filed as functional. The following applies: read-out: IZ. A digest of the protocol:
as §4

Series [14] concerns Klebsiella pneumoniae. Kind of series: Antimicrobial activity against Klebsiella pneumoniae at 20 ug by agar diffusion test. In kind it is functional. The settings on record: read-out: IZ. The gist of the method: as §2
Series [15] deals with Mycolicibacterium phlei. Kind of series: Antimicrobial activity against Mycobacterium phlei at 20 ug by agar diffusion test. The following applies: read-out: IZ. In kind it is functional. A digest of the protocol:
as §2

As for `O=C1O[C@H]([C@@H](O)CO)C(O)=C1O`, the values for the Activity in [1] and in series [2] were 95.3% and 27%, respectively.
Turning to `C[C@H]1CCC2C(C)(C)CCC[C@]2(C)/C1=C/c1cc(O)c(O)c(/C=N/CCS(=O)(=O)O)c1OS(=O)(=O)O` (some centres undefined) [SIPHONODICTYAL B1], the zone of inhibition at 20 µg/disc in [3] is 0 mm; in [4] it was 0 mm; in series [5], 0 mm; in series [7], 0 mm; in series [8] it was 12 mm; in series [9], 0 mm. The zone of inhibition at 20 µg/disc in series [10] came to 13 mm; in series [11], 0 mm; in [12], 0 mm; in [13] it was 0 mm; in series [14], 0 mm; in series [15], 0 mm. Further, the Activity in series [6] stood at 10 µg/mL; in [1], 80.8%; in [2], 23.5%.
Broadly, the IC50 is the concentration that gives 50% inhibition. As for `C[C@H]1CCC2C(C)(C)CCC[C@]2(C)/C1=C/c1cc(O)c(O)c(C=O)c1OS(=O)(=O)O` (some centres undefined) [SIPHONODICTYAL B2], the zone of inhibition at 20 µg/disc stood at 0 mm in [3]; 0 mm in series [5]; 0 mm in [7]; 13 mm in [8]; 0 mm in [9]; 15 mm in series [10]. The zone of inhibition at 20 µg/disc in series [11], in series [12], in [13], in series [14] and in series [15] was 0 mm throughout. Moreover, half-maximal inhibition in [6] (IC50) was put at 6 µg/mL (≈ 13.7 µM). Further, the figures for the Activity in series [1] and in series [2] were 88.8% and 25.3%, respectively.
As to `C[C@H]1CCC2C(C)(C)CCC[C@]2(C)/C1=C/c1cc(OS(=O)(=O)O)c(O)c(C=O)c1OS(=O)(=O)O` (some centres undefined) [SIPHONODICTYAL B3], the zone of inhibition at 20 µg/disc in series [3], in series [4], in [5], in series [7], in series [8] and in series [9] was 0 mm in each case. Further, the zone of inhibition at 20 µg/disc in series [10], in series [11], in series [12], in series [13], in series [14] and in series [15] was 0 mm in each case. In series [6], the Activity is greater than 40 µg/mL.
Take `C[C@H]1CCC2C(C)(C)CCC[C@]2(C)/C1=C/c1cc(O)c(O)c(C=O)c1O` (some centres undefined) [SIPHONODICTYAL B]: the zone of inhibition at 20 µg/disc in [3] was 9 mm; in series [5] it was 0 mm; in series [8], 12 mm; in [13] it was 15 mm. In [6], this compound returned an Activity of 0.2 µg/mL.
Take `C=C1CCCC2[C@](C)(Cc3cc(C=O)cc(O)c3OS(=O)(=O)O)[C@@H](C)CC[C@]12C` (some centres undefined) [SIPHONODICTYAL G]: the zone of inhibition at 20 µg/disc in series [3], in series [4], in series [5], in [7], in [8] and in [9] was 0 mm throughout. Moreover, the zone of inhibition at 20 µg/disc in [10], in series [11], in [12], in [13], in [14] and in series [15] was 0 mm each time. Besides, the Activity in series [6] stood at 10 µg/mL; in [1], 32.2%; in [2], 5.9%.
In the case of `C=C1CCCC2[C@](C)(Cc3cc(CO)cc(O)c3OS(=O)(=O)O)[C@@H](C)CC[C@]12C` (some centres undefined) [SIPHONODICTYOL G], the zone of inhibition at 20 µg/disc in series [3], in series [4], in [5], in series [7], in [8] and in [9] was 0 mm throughout. Also, the zone of inhibition at 20 µg/disc in [10] was 15 mm; in [11] it was 0 mm; in series [12] it was 0 mm; in [13] it was 0 mm; in [14], 0 mm; in series [15], 0 mm. Also, the results for the Activity in series [6], in series [1] and in series [2] were greater than 40 µg/mL, 39.8% and 2.6%, respectively.
